Screening data from PubChem BioAssay.
MPTP inh: blocks calcium-induced mitochondrial swelling; isolated mouse mitochondria, Ca2+ swelling absorbance, 30 min; inhibition, % at 10 µM; 360,000 compounds, 1.4% hits;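 active means inhibition of 50% or more, scaled per plate between neutral and stimulator controls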
Lmaj promast: reduces viability of Leishmania major promastigotes | inhibition, % at 10 µM | 200,000 compounds, 9% hits | resazurin fluorescence viability; in the data active means inhibition above about 50%;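 further: promastigotes grown with compound for 44 hours at 28 °C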
Lipid droplet: modulators of hepatic lipid droplet formation. inhibition, % at 6.5 µM. 240,000 compounds, 0.4% hits. AML12 mouse hepatocytes, oleate lipid droplets, BODIPY imaging. AID 1656;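 active means lipid droplet intensity inhibited by at least 50%, with more than 500 cells counted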
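Assay system: AML12 hepatocytes (mouse) / Also added: 100 µM oleic acid challenge / Times: overnight treatment with compound plus oleate / Detection: high-content imaging of BODIPY-stained droplets and DAPI nuclei / Evaluation: % inhibition of lipid droplet signal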
T cruzi inh: T. cruzi replication inhibition. inhibition, % (concentration not given with the values). T. cruzi beta-gal in NIH3T3, luminescence, 90 h. 300,000 compounds, 1.4% hits;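 active means mean inhibition across valid replicates above about 55%, limit read from the data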;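 further: signal also drops with host cell toxicity which is not excluded here; higher percent means less beta-gal luminescence so fewer parasites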
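System: NIH/3T3 fibroblasts plus reporter T. cruzi. Medium: DMEM plus 2% FBS. Probe or stimulus: 5000 reporter trypomastigotes per well. Compound: single 50 nL compound addition per well in DMSO. Incubation: co-culture of at least 90 h after 3 h attachment. Detection: GalScreen β-gal luminescence, detergent lysis, 60 min. Evaluation: parasite load inhibition, %.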
DTT redox prof: compounds producing H2O2 with reducing agent – biochemical, NIH compound library profiling, artefact control for MLSCN library redox annotation, primary screen. DTT-dependent redox cycling H2O2, phenol red/HRP absorbance; 100% = 100 µM peroxide control, 0% = buffer. activation, % at 10 µM. 200,000 compounds, 0.03% hits. AID 878;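 active means activation of at least 50% relative to the plate's high and low controls in the primary single-dose screen; inactive means activation below 50%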;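 further: compound incubated with DTT at 0.8 mM final as the reducing agent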
Large screens that a line does not name were inactive. The entries come from a sample that favours hits as a whole.

Cc1cc(N2CCN(C)CC2)nc2ccc(NC(=S)NCCC(C)C)cc12	T cruzi inh 57.4 (no result: Lmaj promast, DTT redox prof)
COc1ccc(S(=O)(=O)Nc2ccccc2)cc1	none (no result: Lmaj promast, Lipid droplet, DTT redox prof)
CCC(CC)C(=O)N1c2ccc(F)cc2CCC1C (centres undefined)	none (no result: Lipid droplet)
CC(=O)c1ccc(N=Nc2c(C)[nH]n(-c3ccccc3)c2=O)cc1	none (no result: Lmaj promast, DTT redox prof)
Oc1ccc(N=Nc2ccccc2C(F)(F)F)c2cccnc12	T cruzi inh 55 (no result: Lmaj promast, DTT redox prof)
CCCCC1(CO)C(=O)N(c2ccccc2)N(c2ccccc2)C1=O	none (no result: Lmaj promast, Lipid droplet, DTT redox prof)
CCOc1cc(CNCc2cccnc2)ccc1OCC(=O)NC(C)(C)C	Lmaj promast 83
COc1ccc(Br)cc1CN1CCCC(C(=O)N2CCCCCC2)C1 (centres undefined)	Lmaj promast 85 (no result: Lipid droplet)
O=C(COC(=O)c1ccc(F)c(S(=O)(=O)N2CCOCC2)c1)NC1CC1	none (no result: Lmaj promast, Lipid droplet, T cruzi inh, DTT redox prof)
CCN(CC)S(=O)(=O)c1ccc(Cl)c(NC(=O)COc2ccc(OC)cc2)c1	none
Clc1ccc(-c2csc(N/N=C/c3ccco3)n2)cc1	none (no result: Lmaj promast, DTT redox prof)
O=C(NCCCN1CCOCC1)c1ccc(Sc2ccccc2Cl)c([N+](=O)[O-])c1	Lmaj promast 94.2
Cc1ccc(SCc2[nH]nc3c2C(c2ccco2)C(C#N)=C(N)O3)cc1 (centres undefined)	Lmaj promast 62
CC1Cc2cc(/C(O)=C3/C(=O)C(=O)N(CCCn4ccnc4)C3c3cccc([N+](=O)[O-])c3)ccc2O1 (centres undefined)	none (no result: Lmaj promast, DTT redox prof)
COc1ccc(/C=C/C(=O)NC(=S)Nc2cc3oc4ccccc4c3cc2OC)cc1	Lmaj promast 50
COc1ccc(C2NC(C(=O)O)Cc3c2[nH]c2ccccc32)cc1CN1CCN(c2ccc(F)cc2)CC1 (centres undefined)	none (no result: Lmaj promast, DTT redox prof)
CN(C)CCCN=Cc1c(O)n(Cc2ccc3c(c2)OCO3)c(=O)c2ccccc12	Lmaj promast 98, T cruzi inh 75 (no result: MPTP inh)
O=C1c2ccccc2CN1Cc1ccccc1	none (no result: Lmaj promast, DTT redox prof)
c1cncc(CNc2ccc3c(c2)OCO3)c1	Lmaj promast 52
Cc1ccc(N(CCC#N)C(=O)COC(=O)C2CCN(S(=O)(=O)c3ccc4c(c3)OCCO4)CC2)cc1	none (no result: Lmaj promast, Lipid droplet, DTT redox prof)
CC(C)(O)C#Cc1ccc(CN2CCC(n3nccc3NC(=O)C3CC3)CC2)cc1	none (no result: Lmaj promast, DTT redox prof)
CSc1nc(N)nc(SCC(=O)C(C)(C)C)c1C#N	none
S=C(NC12CC3CC(CC(C3)C1)C2)N1CCCC1	Lmaj promast 53.2
CSc1nn(CCc2ccncc2)c(=S)s1	Lmaj promast 56 (no result: Lipid droplet)
Cc1ccc(C(=O)Nc2ccc(F)cc2)o1	Lmaj promast 51
O=C(Nc1nccs1)c1ccc(N2C(=O)[C@@H]3[C@H](C2=O)[C@H]2C=C[C@@H]3C2)cc1	none (no result: Lmaj promast, DTT redox prof)
CC[n+]1c(C)sc2cc(C)ccc21	none
COc1ccc2cc(C(=O)C3CCCN(Cc4cccc(C)n4)C3)ccc2c1 (centres undefined)	Lmaj promast 86
CCCCC(O)(CCCC)C(=O)NN(C(=O)c1cccnc1Cl)c1ccccc1	none (no result: Lmaj promast, DTT redox prof)
COc1ccc(Cl)cc1N(CC(=O)Nc1ccc2c(c1)OCO2)S(C)(=O)=O	none (no result: Lipid droplet)
O=C(c1ccc(Cl)cc1)N1CCN(c2ccnc3cc(Cl)ccc23)CC1	Lmaj promast 66, T cruzi inh 69
COc1ccc(/C=N/NC(=O)c2cc(=O)[nH]c3ccccc23)cc1OC	none
CC(C)C[C@H](NC(=O)OC(C)(C)C)C(=O)N/N=C/c1ccc2nccnc2c1	none
O=C(O)C1CCN(C(=O)CSc2nnc3ccccn23)CC1	none (no result: Lmaj promast, Lipid droplet, T cruzi inh, DTT redox prof)
COc1cc(Br)c(/C=C/c2ccc3cccc(O)c3n2)cc1OC	T cruzi inh 57 (no result: Lmaj promast, DTT redox prof)
C/C(Cl)=C\Cn1c(N2CCCC2)nc2c1c(=O)n(C)c(=O)n2C	none (no result: Lmaj promast, DTT redox prof)
CCN(CC)S(=O)(=O)c1cccc(NC(=O)c2ccc(SC)cc2OC)c1	Lmaj promast 61.8
COc1ccc(C)cc1S(=O)(=O)N(CC(=O)Nc1cccc([N+](=O)[O-])c1)c1ccccc1	Lmaj promast 56.0
